High-throughput results as filed in PubChem BioAssay.
Hits are enriched below; roughly 6.4% of the tested compounds scored in any of these assays.
CHOP inhibitor = blocks CHOP induction under ER stress; inhibition, % at 10 µM; CHO-K1 CHOP-promoter luciferase, tunicamycin-induced, 15-18 h; AID 2732; actives 3.8% (n = 220,000);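 active = compounds that reduced the stress-induced luciferase reporter signal by more than about 70% of percent inhibition, limit read from the data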;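 also: 0% = tunicamycin plus vehicle and 100% = wells without tunicamycin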
TbMetRS inhib = blocks T. brucei methionyl-tRNA synthetase activity; purified T. brucei MetRS, ATP depletion, Kinase-Glo luminescence; inhibition, % at 11.9 µM; actives 0.4% (n = 360,000);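 active = inhibition above a per-plate cutoff of the control wells' mean inhibition plus 3 SD, cut at about 5.5% in these data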;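 also: 0% = DMSO wells median and 100% = median of wells with control inhibitor compound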
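Dosing: 11.9 µM compound single dose, 0.9% DMSO; Assay system: purified T. brucei MetRS enzyme; Measured by: Kinase-Glo luciferase luminescence reporting remaining unconsumed ATP; Schedule: 15 min plus 2 h at 25 °C.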
WT yeast gro inh = growth inhibition of WT yeast, mitochondrial fusion screen; mitochondrial fusion phenotypic screen, WT strain; inhibition, % at 10 µM; actives 2.1% (n = 190,000); AID 1362; in the data active = inhibition above about 58%; tested in S. cerevisiae
MPTP block = blocks calcium-induced mitochondrial swelling | isolated mouse mitochondria, Ca2+ swelling absorbance, 30 min | inhibition, % at 10 µM | actives 1.4% (n = 360,000) | AID 602449;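 active = inhibition of 50% or more, scaled per plate between neutral and stimulator controls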;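 also: 0% = DMSO wells given calcium and 100% = 1 mM EGTA wells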
EBV gp42 inh = inhibitors of Epstein-Barr virus glycoprotein 42 | Q1HVG2 | Fluorescence polarization binding assay, mP read-out | inhibition, % (tested at 21.74 µM) | actives 0.42% (n = 220,000) | AID 1085; in the data active = inhibition above about 50%
Target sequence (Q1HVG2 whole entry, looked up): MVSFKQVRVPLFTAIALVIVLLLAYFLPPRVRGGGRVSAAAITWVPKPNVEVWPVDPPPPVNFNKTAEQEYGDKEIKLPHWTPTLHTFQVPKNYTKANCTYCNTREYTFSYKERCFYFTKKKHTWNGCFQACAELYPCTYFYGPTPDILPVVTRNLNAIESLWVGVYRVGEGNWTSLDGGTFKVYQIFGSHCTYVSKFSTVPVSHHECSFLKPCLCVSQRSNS
NR3A LBD binder = modulators (binders) of human NR3A ligand-binding domain; AID 1259313; Tm shift relative to glycine control, % at 25 µM; actives 2.5% (n = 340,000); NR3A LBD differential scanning fluorimetry, Tm shift; 0% = protein alone, 100% = glycine-bound protein;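 active = melting temperature shift of at least 10% of the positive control shift, at one fixed dose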
Rh123 counter = Rhodamine 123 counter-screen of mitochondrial pore hits; AID 624504; shares compounds with MPTP block; isolated mitochondria, membrane potential, Rhodamine 123 fluorescence; inhibition, % at 10 µM; actives 78% (n = 5,000); in the data active = inhibition above about 22%;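 also: 0% = DMSO vehicle and 100% = positive control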
MPTP abs DR = dose response confirmation of mitochondrial permeability transition pore inhibitors; shares compounds with MPTP block; isolated mitochondria swelling, absorbance; IC50, µM; actives 58% (n = 780); AID 651561; in the data active = IC50 below about 20 µM
MPTP cs DR = counter-screen for mitochondrial permeability transition pore inhibitors, dose response; shares compounds with MPTP block; isolated mitochondria counterscreen, fluorescence read-out; IC50, µM; actives 49% (n = 780); AID 651564; in the data active = IC50 below about 80 µM
Tb MetRS conf = confirmation of Trypanosoma brucei MetRS inhibitors; shares compounds with TbMetRS inhib; T. brucei MetRS enzyme, luminescence (ATP depletion); inhibition, % at 11.9 µM; actives 93% (n = 1,400); in the data active = inhibition above about 7%
Jurkat cytotox = counter-screen for T. brucei MetRS inhibitors: Jurkat cell cytotoxicity; shares compounds with TbMetRS inhib; inhibition, % at 8.3 µM; Jurkat cells viability, ATP luminescence; actives 12% (n = 1,400); in the data active = inhibition above about 15%;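 also: 0% = vehicle and 100% = reference inhibitor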
Tb MetRS inh FP = orthogonal test for Trypanosoma brucei MetRS inhibitors; AID 651607; shares compounds with TbMetRS inhib; actives 44% (n = 1,400); inhibition, % at 11.9 µM; purified T. brucei MetRS, fluorescence polarization; in the data active = inhibition above about 17%;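 also: 0% = vehicle wells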
* marks the source's active call; other numbers are inactive results; i = inactive; · = no result given; ! = not active in a repeat.

SMILES	CHOP inhibitor	TbMetRS inhib	WT yeast gro inh	MPTP block	EBV gp42 inh	NR3A LBD binder	Rh123 counter	others
CCC1(c2ccccc2)C(=O)NC(=O)NC1=O	·	-3	·	1	·	0	·
Oc1ccc(C2NCc3ccccc3-n3cccc32)cc1Cl (centres undefined)	-10	-1	-2	84*!	-10	0	-15	MPTP abs DR=i;MPTP cs DR=>80
COc1ccc(Cc2c(O)[nH]c(=S)[nH]c2=O)cc1	·	-2	·	-2	·	0	·
Clc1ccc(COC(Cn2ccnc2)c2ccc(Cl)cc2Cl)cc1 (centres undefined)	45	6.1*	83	3	6	3	·	Tb MetRS conf=20*;Jurkat cytotox=13;Tb MetRS inh FP=14
CCN(CCCl)c1cc(CN(C)C)cc(NC(=O)c2ccc(C(=O)Nc3cc(CN(C)C)cc(N(CC)CCCl)c3)cc2)c1	·	0	·	82*	·	-2	-32
COC(=O)C1=C(c2cccc(OCc3ccccc3)c2)C[C@@H]2CC[C@H]1N2C(=O)NCc1ccc([N+](=O)[O-])cc1	·	0	·	12	·	-3	·
CCCCCSc1cc(OC)c(CCN)cc1OC	-9	-2	15	97*	-21	0	-20	MPTP abs DR=3.4*;MPTP cs DR=77*
COc1cccc(CCNCc2ccc(SC)cc2)c1	21	0	16	88*	-4	-9	-11	MPTP abs DR=13*;MPTP cs DR=>80
CN1CCCC(C(=O)c2ccc(Cl)cc2)C1 (centres undefined)	13	0	-5	0	-12	0	·
CN(Cc1cccc(-c2ccncc2)c1)C(=O)Oc1ccccc1Cc1ccccc1	·	0	·	90*	·	·	114*
C=C1C(=O)OC2CC(C)C3C=CC(=O)C3(C)C(O)C12 (centres undefined)	·	0	·	-2	·	-2	·
CCCCCCCSc1cc(OC)c(CCN(C)C)cc1OC	22	-1	14	103*	0	1	-13
C[C@]12CC[C@@H](O)CC1CC[C@@H]1[C@@H]2CC[C@]2(C)C(=O)CC[C@@H]12 (some centres undefined)	-2	·	·	·	·	·	·
Cc1ccc(Cl)cc1N1CCN(CCN)CC1	66	0	1	78*	-9	-3	-8	MPTP abs DR=12*;MPTP cs DR=>80
CCCCn1c(O)c(C(CC)=NCc2ccc3c(c2)OCO3)c(=O)[nH]c1=O	45	0	7	68*	6	1	27*
COc1ccc(N2CCN(CCCN)CC2)cc1	·	-1	·	70*	·	-1	-4	MPTP abs DR=i;MPTP cs DR=>80
CNCCc1c(C)n[nH]c1C	20	0	-4	2	-11	-2	·
COc1ccc2c(c1OC)CN1CCc3cc4c(cc3C1C2)OCO4 (centres undefined)	·	-2	·	0	·	-1	·
Oc1c(Br)cc(Br)cc1Br	·	0	·	1	·	3	·
Cn1cccc1CNCCc1ccc(F)cc1	4	-1	4	-2	-12	1	·
O=C1NC(=S)N(C2CC2)C(=O)/C1=C/c1ccc2c(c1)CCN2CCCCl	-34	0	7	18	17	-10	·
Cc1ccc(/C=C2\C(=O)NC(=O)N(CCc3ccc(F)cc3)C2=O)s1	-26	0	11	0	0	3	·
Clc1ccc(C(c2ccc(Cl)cc2)n2cc[n+](CC(OCc3ccc(Cl)cc3Cl)c3ccc(Cl)cc3Cl)c2)cc1 (centres undefined)	-24	8.7*	·	34	·	-14	·	Tb MetRS conf=13*;Jurkat cytotox=82*;Tb MetRS inh FP=178*
CC(C)(C)c1ccc(CSc2cnn(C(C)(C)C)c(=O)c2Cl)cc1	·	-1	·	92*	·	-2	85*
COc1cc2c(cc1/C=C/[N+](=O)[O-])OCO2	93*	0	38	8	-8	1	·
SMILES	CHOP inhibitor	TbMetRS inhib	WT yeast gro inh	MPTP block	EBV gp42 inh	NR3A LBD binder	Rh123 counter	others
CCOC(=O)C(O)(c1ccc(NC(=O)c2ccc(Cl)c(Cl)c2)cc1)C(F)(F)F (centres undefined)	3	0	·	36	-1	11*	·
C[C@@H]1CC2C3CC=C4C[C@@H](O)CC[C@]4(C)C3CC[C@]2(C)[C@H]1O (some centres undefined)	·	0	·	0	·	-1	·
Cc1cccc(C)c1-n1nnnc1C(c1cccc2ccccc12)N1CCC(n2c(=O)[nH]c3ccccc32)CC1 (centres undefined)	·	-1	·	1	·	·	·
Cc1ccc(NC2=NCCCS2)c(C)c1C	1	-1	6	17	1	0	·
CON(C)C(=O)Nc1ccc(Cl)cc1	16	0	-5	12	-18	1	·
CCc1cc(=O)oc2cc(OCC(=O)N3C[C@H]4C[C@@H](C3)c3cccc(=O)n3C4)c(Cl)cc12	·	0	·	0	·	-2	·
Cc1nn(Cc2ccccc2Cl)c(Cl)c1C(=O)OCC(=O)NCc1ccco1	21	0	7	0	-8	0	·
COCCCn1c(N)c(C(=O)OCCOC)c2nc3ccccc3nc21	-19	0	-35	-2	-2	0	·
CC12C=CC(=O)C=C1CCC1C2C(O)CC2(C)C1CCC2(C)O (centres undefined)	·	0	·	0	·	1	·
O=C(Nc1ccc(OC(=O)N2CCCCC2)cc1)N1CCOCC1	47	-1	1	0	-17	-1	·
CC(N)Cc1c[nH]c2ccc(OCc3cccs3)cc12 (centres undefined)	-9	0	·	82*	·	-1	-11	MPTP abs DR=9.8*;MPTP cs DR=>80
CSc1ccc(C(=O)C2CCCN(Cc3cc4ccccc4[nH]3)C2)cc1 (centres undefined)	70*	7.1*	66*	58*	-1	-7	-8	MPTP abs DR=5.9*;MPTP cs DR=25*;Tb MetRS conf=15*;Jurkat cytotox=8;Tb MetRS inh FP=-2
Cc1ccc2nc3c(cc2c1)CC1(C(=O)N(C)C(=O)N(C)C1=O)C1COCCN31 (centres undefined)	-5	7.1*	0	2	-16	0	·	Tb MetRS conf=4;Jurkat cytotox=-5;Tb MetRS inh FP=7
O=C(Nc1ccc(Cl)cc1)O/N=C(\c1ccccc1)c1ccccn1	-2	0	-7	87*	9	11*	101*
O=C1NC(=O)N(Cc2ccccc2)C(=O)/C1=C/c1cnc(-c2ccccc2)nc1	-3	0	6	-1	-4	-2	·
